ChEMBL document CHEMBL4513216, “Probing the Open Global Health Chemical Diversity Library for Multistage-Active Starting Points for Next-Generation Antimalarials” (ACS Infect Dis, 2020)

Test: Toxicity liver stage against HepG2, at 10uM
Type: cell-based
Design: test concentration 10 uM, cell line HepG2-A16-CD81EGFP
Conditions: human, HepG2-A16-CD81EGFP cells; read-out: INHIBITION
How it was run: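 Uninfected HepG2-A16-CD81EGFP cells, 3 × 10^3 per well, 1536-well, plated on prespotted compound at 10 μM final, parasite-free screening media added to match infected plates; puromycin 10 μM positive, DMSO 0.5% negative; run in parallel with 48 h PbLuc assay at 37 °C, 5% CO2; viability by CellTiter-Glo luminescence, normalized to controls.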

SMILES | cytotoxicity at 10 µM
NCC1CCN(c2cnn(CCCn3cccn3)c(=O)c2)CC1 | -52.8%
Cc1nnc2n1CCN(C(=O)c1cn(-c3ccccc3Cl)nn1)C2 | -4.55%
Cn1c2ccc(F)cc2c2ncn(CCCN(CCO)CCO)c(=O)c21 | 11.2%
O=C(c1ccoc1)N1C[C@H]2CC[C@@]3(N=C(c4ccccc4)NC3=O)[C@H]2C1 | 6.79%
CCN1C(=O)C2(CCOCC2)c2cc(NC(=O)c3csnn3)ccc21 | 0.223%
COCCN(CCOC)Cc1c(C)nc2ccccc2c1O | 2.08%
Cn1cnc2c(-c3cccnc3)nc(C3CCNCC3)cc21 | -99.9%
O=C1NC(c2cnc(C3CCC3)s2)Nc2ccccc21 (configuration not stated) | -3.95%
CCOCC(=O)NCC1(NC(C)c2ccccc2)CCOCC1 (configuration not stated) | -8.01%
Cn1cc(C(=O)NCc2cn3c(n2)CN(CC2CCOC2)CC3)cn1 (configuration not stated) | 5.22%
O=S1(=O)NC2(CCCN(CCc3ccccc3)C2)COc2ccccc21 (configuration not stated) | 7.47%
O=C1CC(c2ccc(C(=O)O)cc2)c2ncn(-c3ccccc3F)c2N1 (configuration not stated) | -3.51%
COCCCN(CCOC)Cc1nc2c(cnn2C)c(=O)[nH]1 | -5.72%
CC(O)CN1CCN(Cc2cccc(C#N)c2)CC1 (configuration not stated) | 9.56%
CC(C)c1nc(CCN(C)C(=O)C2COc3ccccc3C2)no1 (configuration not stated) | 4.31%
CCn1c(CN2CCN(CCO)CC2)nc2c(F)cccc21 | -8.83%
O=C(Cn1nc(-c2ccc(F)cc2)oc1=O)NCCc1ccccc1 | -13.5%
CN(C)CCn1c2c(ccc1=O)CC(NC(=O)NC1CCCC1)CC2 (configuration not stated) | -0.913%
CCc1nnc2n1CCN(Cc1csc(-c3ccsc3)n1)C2 | -17.5%
c1ccc(OCc2noc3c2CN(c2ncccn2)CC3)nc1 | -3.25%
O=C(CCc1ccccc1)NCC(O)c1c(F)cccc1F (configuration not stated) | -0.558%
Nc1cccnc1N1CCC(O)CC1 | 2.3%
CCN1CCOC(CNc2nccc(C(F)(F)F)n2)C1 (configuration not stated) | 5.31%

SMILES | cytotoxicity at 10 µM
Cc1ccc(CN2Cc3ccccc3OC3(CCC(CO)CC3)C2)o1 (configuration not stated) | -13.7%
CCOc1cc(F)ccc1NS(=O)(=O)c1cc(C)c(C(=O)O)s1 | -10%
Cc1ccc(CNC(=O)NCc2nccn2C)c(OC(C)(C)C)c1 | 2.66%
Cc1cn2c(CN(C)C(=O)c3cccnc3O)c(C)nc2s1 | -8.59%
CC(C)C(=O)N1CCC2(CN(CC3CCCC3)C2)C1 | 3.86%
Cc1cnc(-c2nc(O)c3c(n2)CN(C(=O)C2CCCO2)CC3)cn1 (configuration not stated) | -0.661%
CCOCCCNC(=O)c1nc2c(s1)CCCN2c1ccc(C)nn1 | 13.5%
CSCCC(=O)NS(=O)(=O)c1ccc2c(c1)OCCO2 | -14.7%
O=C(NCc1ccccc1OCCO)Nc1ccc2c(c1)CCC2 | 9.46%
CC(C)(C)OC(=O)N[C@H]1CCN(C(=O)c2cc(Cl)c[nH]2)C1 | -2.84%
Cc1nn(C)c(C)c1-c1ccc(=O)n(C(C)C(=O)NC2CC2)n1 (configuration not stated) | 0.0475%
CC(C)c1nc(N2CCN3CCCC3C2)c2cnn(C)c2n1 (configuration not stated) | -11.9%
CSCC[C@H]1CN2CCC[C@H]2CN1Cc1cn(C)nc1C | -9.85%
O=C(Nc1cccnc1)C1=Cc2ccccc2OC1 | 4.19%
O=C1CC(c2ccncc2)C2(CCN(Cc3nccs3)CC2)N1 (configuration not stated) | 4.8%
Cc1ccccc1C(NC(=O)NCC1(O)CCC1)C1CC1 (configuration not stated) | -3.03%
Oc1cccc(CN2CCN(C3CCc4ccccc4C3)CC2)c1 (configuration not stated) | 6.42%
CC(C)Cc1cn(C2CCN(C(C)CCn3cccn3)CC2)nn1 (configuration not stated) | -1.8%
COc1cccc(C(=O)N2CCC(Nc3ccc(C)nn3)CC2)c1 | -2.24%
O=C(CSC1CCCC1)N1CCN(C(=O)C2CC2c2cccs2)CC1 (configuration not stated) | 4.48%
CC(C)c1nc(C2CCCN(C(=O)c3ccc4nccn4c3)C2)no1 (configuration not stated) | -0.0722%
CN1CCC(CNC(=O)c2cccc(CN3CCCCCC3)c2)C1 (configuration not stated) | -5.39%
CCOCCCNC(=O)c1cc(Br)c2c(c1)OCCO2 | -2.21%

SMILES | cytotoxicity at 10 µM
COCCNc1ccc(CC2CCCN(c3ncccn3)C2)nn1 (configuration not stated) | 3.81%
O=C(NC[C@H]1OC[C@@H](NCc2ccccc2F)[C@@H]1O)Nc1ccccc1 | -7.3%
COc1cc(CNCc2ccc(NC(=O)NC(C)C)cc2)cc(OC)c1 | 0.347%
Cc1nc(NC2CCCC2)c2c(n1)c(C)nn2C | 14.1%
CN(c1ccccc1)c1ccc(CC2CCCN(CCO)C2)nn1 (configuration not stated) | -9.3%
O=C(Cc1ccccn1)N1CCn2cc(Cn3cncn3)nc2C1 | -129%
NC(=O)c1ccc(N2CCN(Cc3ccc(F)cc3Cl)CC2)nn1 | 62.6%
CCN1CCN(c2ccc(F)cc2C(C)NCc2nc(C)no2)CC1 (configuration not stated) | -17.9%
CCCC(C)NCc1cccnc1N1CCN(c2ccccn2)CC1 (configuration not stated) | 6.99%
CC(Cn1ccnc1)NC(=O)C1(c2ccc(F)cc2)CC1 (configuration not stated) | -9.62%
O=C(CN(Cc1cccs1)C1CCS(=O)(=O)C1)NCC1CCCCC1 (configuration not stated) | 0.611%
CC(C)C(N)CNS(=O)(=O)Cc1cccc2cccnc12 (configuration not stated) | -9.32%
CC(C)c1nc(C2CCCN2CCS(C)(=O)=O)no1 (configuration not stated) | 6.51%
O=C(NCC(O)c1ccc(F)cc1F)c1cccc(F)c1 (configuration not stated) | 7.43%
O=C(CN1CCC2(CCCCC2)C1)NCC(F)(F)F | -10.5%
CCOCC1CN(C(=O)c2ccncc2)Cc2nn(C)cc21 (configuration not stated) | -5.82%
Cc1nc2c(c(N3CCN(Cc4ccco4)CC3)n1)CCNCC2 | -4.27%
O=C1CO[C@H]2CN(Cc3ccc(F)c(F)c3)C[C@H]2N1 | -2.49%
CCC(C)NS(=O)(=O)Cc1cccc(NC(=O)C2=CCCC2)c1 (configuration not stated) | -0.217%
Cc1nc(CN2CCN(C(C)C(=O)NC3CCCC3)CC2)cs1 (configuration not stated) | -3.9%
Cc1cc(C(=O)Nc2ccc(OCC3CCOCC3)cc2)[nH]n1 | -7.04%
c1cc(CNc2ncc(-c3cnccn3)c(C3CC3)n2)ccn1 | 24%
CCN(CC)Cc1ccc(C(=O)N2CCCC2c2cnn(C)c2)o1 (configuration not stated) | 3.51%

SMILES | cytotoxicity at 10 µM
O=C(c1cc[nH]n1)N(Cc1ccccc1)CC1CCC1 | -6.74%
CSCCN(C)C(=O)C1(c2ccc(F)cc2F)CCOCC1 | 0.53%
O=C(Cn1nc(Br)nc1Br)N1CCOCC1 | -1.14%
O=C(c1ccsc1)N1C[C@H]2CN(Cc3cccnc3)C(=O)[C@H]2C1 | -5.15%
COc1c(C2CCCN2CC(=O)Nc2cccnc2)c(C)nn1C (configuration not stated) | -2.39%
CNC(=O)N1CCC2(CC1)CN(C)c1ccc(F)cc12 | -4.78%
CC(C)COCC1CN(Cc2ccsc2)Cc2ncn(C)c21 (configuration not stated) | 6.61%
CCN(Cc1ccc(CN(C)C)cc1)C(=O)c1ccncc1O | -7.19%
Cc1cccc(C(=O)N2CCN(CCOC(C)C)CC2)n1 | -0.0394%
COc1ccc(CN(C)C2CCN(S(C)(=O)=O)CC2)c2cccnc12 | 98.9%
Cc1cnc2c(c1NCc1cccs1)c(=O)n(C)c(=O)n2C | 0.319%
CC(C)(C)C(=O)N1CCCC1c1ccc(C(=O)N2CCOCC2)s1 (configuration not stated) | -145%
CCOC(=O)c1ccc(N2CCN(Cc3c(C)nn(C)c3Cl)CC2)nc1 | 20.5%
CN1CCCN(S(C)(=O)=O)c2cc(F)ccc21 | -2.24%
COc1ccc2nc(CNC(=O)c3cc(C(C)C)no3)[nH]c2c1 | -0.527%
Cc1cc(CN2CC[C@H]3OCC[C@@]3(C(=O)NC(C)C)C2)no1 | 5.86%
Cc1nc(C)n(Cc2cccc(NC(=O)NC(C)(CO)C3CC3)c2)n1 (configuration not stated) | 14.3%
CCC(=O)c1ccc(OCC(=O)NC(C)c2nnn[nH]2)cc1 (configuration not stated) | -1.62%
COc1ccc(S(=O)(=O)N2CCN(C)c3ncccc3C2)cc1 | -110%
CCn1ccnc1C1CCCN(c2nccc3ccccc23)C1 (configuration not stated) | -2.74%
Cc1cnc2n(c1=O)CC(C(=O)Nc1ccon1)CS2 (configuration not stated) | 0.595%
COCC(=O)N(C)Cc1cccc(Cl)c1 | -10.8%
Cn1cc(-c2csc(N3CCCCCC3)n2)cn1 | 4.22%

SMILES | cytotoxicity at 10 µM
NC(=O)C1CN(C(=O)Nc2ccccc2OCC(F)(F)F)CCO1 (configuration not stated) | -7.75%
COc1cc2nc3n(c(=O)c2cc1OC)CCN(C(=O)C(C)(C)C)CC3 | -13.5%
CCN(Cc1cccc(Cl)c1)Cn1nc(C)c2c(C)onc2c1=O | -13%
CN(C)c1ncccc1CNS(=O)(=O)c1ccc(F)c(F)c1 | -7.18%
CS(=O)(=O)NCC1CCCN(C(=O)CCCc2ccccc2)C1 (configuration not stated) | -2.78%
CC(C)(N)C(=O)N1CCCC1c1cncc(Oc2ccccc2)n1 (configuration not stated) | -6.02%
COCCc1noc(CN2CCC(c3ccccc3C(=O)O)C2)n1 (configuration not stated) | -3.03%
Cc1ccc(NC2CCN(C(=O)c3cccc4ncccc34)CC2)nn1 | 7.51%
COc1cccc(OCC(=O)N(C)c2cccnc2N(C)C)c1 | 0.102%
CN(CCNC(=O)N1CCN(Cc2ccon2)CC1)c1ccccc1 | 22.2%
Cc1ccc(C(=O)N2C[C@@H](NS(C)(=O)=O)[C@H](C(C)C)C2)cc1O | -2.62%
Cc1cccc(CCC(=O)Nc2cccnc2N2CCC(O)CC2)c1 | -2.25%
Cc1nc2c(c(=O)n1C)CN(C(=O)C1CCCN(CC(N)=O)C1)C2 (configuration not stated) | -6%
N#CC1(c2ccccc2)CCN(C(=O)CN2C(=O)CCNC2=O)CC1 | 0.172%
CS(=O)(=O)N1CC2(CCCN2Cc2ccc(Cl)cc2)Cc2ccccc21 (configuration not stated) | 17%
CCc1nc(C2CCCN2Cc2nc(CCOC)no2)no1 (configuration not stated) | -10.8%
Cc1ccc(C(=O)N2CCc3ncnc(C)c3CC2)o1 | 7.89%
COc1ccc(C2CCN(Cc3cscn3)CC2)cc1 | -0.243%
CC(C)(C)c1cn(C2CCN(C3CCSC3)CC2)nn1 (configuration not stated) | -3.99%
Cc1cc(C)c2nc(CN3CCC(N4CCOC4=O)CC3)cc(O)c2c1 | -0.213%
